Measured values reported in ChEMBL document CHEMBL3745653, “Honokiol for the Treatment of Neonatal Pain and Prevention of Consequent Neurobehavioral Disorders” (J Nat Prod, 2015).
Active and inactive are the calls of the source.

How the values were obtained:
[1] = system: Rattus norvegicus; assay: Antinociceptive activity in Wistar rat pups assessed as paw-lifting at 10 mg/kg, ip administered 1 hr on postnatal day 7 prior to formalin challenge measured for 60 secs at 5 mins interval for 60 mins; type: functional, organism-based
Method in brief: (§1)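 Honokiol in corn oil (vehicle alone as control) given ip 1 h before intraplantar sc injection of 5% formalin (10 μL) or saline into the left forepaw. Recuperation behaviours (paw licking, lifting, flinching, rolling) scored for 60 s at 5 min intervals over 60 min. Phase I at 5 min, phase II tonic period 5−60 min. Blinded observers, n = 8 per group, mean ± SEM.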

[2] = system: Rattus norvegicus; assay: Antinociceptive activity in Wistar rat pups assessed as flinching at 10 mg/kg, ip administered 1 hr on postnatal day 7 prior to formalin challenge measured for 60 secs at 5 mins interval for 60 mins; type: functional, organism-based; method in brief: as §1
[3] = system: Rattus norvegicus; assay: Antinociceptive activity in Wistar rat pups assessed as rolling at 10 mg/kg, ip administered 1 hr on postnatal day 7 prior to formalin challenge measured for 60 secs at 5 mins interval for 60 mins; type: functional, organism-based; method in brief: as §1
[4] = system: Rattus norvegicus; assay: Antinociceptive activity in formalin-induced Wistar rat pups pain model assessed as decrease in recuperation time at 10 mg/kg, ip administered 1 hr on postnatal day 7 prior to formalin challenge; type: functional; method in brief: as §1
[5] = system: Rattus norvegicus; assay: Antinociceptive activity in formalin-induced Wistar rat pups pain model assessed as decrease in thermal hyperalgesia at 10 mg/kg, ip administered daily from postnatal day 4 to day 6 prior to formalin challenge followed by further compound administration every other day until postnatal day 17 to day 21 by hot plate test; type: functional, organism-based
Method in brief: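 Chronic severe pain model: 5% formalin (10 μL sc) or saline injected into each paw in sequence at 1 h intervals, daily P4−P6. Honokiol or corn oil ip before insult each day, then every other day until P21. Latency to jump on a 55 ± 2 °C hot plate, cutoff 30 s. Three readings at least 15 min apart averaged per animal. Blinded, mean ± SEM.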

[6] = system: Rattus norvegicus; assay: Antinociceptive activity in formalin-induced Wistar rat pups pain model assessed as improved exploratory behavior at 10 mg/kg, ip administered 1 hr on postnatal day 7 prior to formalin challenge measured on postnatal day 21 by defensive withdrawal test; type: functional, organism-based
Method in brief: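 Defensive withdrawal at P21, during the dark cycle, after the neonatal formalin or saline insult with ip honokiol or corn oil. Habituation to the 50 × 50 × 50 cm open field for 10 min without the chamber. Animals then started in a dark chamber along the wall. Latency measured until all four paws were outside the chamber. Blinded, mean ± SEM.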

[7] = system: Rattus norvegicus; assay: Toxicity in formalin-induced Wistar rat pups pain model assessed as change in exploratory behavior by measuring distance travelled at 10 mg/kg, ip administered 1 hr […] prior to formalin challenge measured for 5 mins on postnatal day 21 by open field test; type: organism-based; conditions: in vivo
Method in brief: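 Open-field test at P21 during the dark cycle, 1 h after ip honokiol or corn oil. Rats explored a 50 × 50 × 50 cm box for 5 min under video tracking, and total distance travelled was calculated. n = 3 or 4 per group.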

[8] = system: Rattus norvegicus; assay: Antinociceptive activity in formalin-induced Wistar rat pups pain model assessed as downregulation of c-Fos expression in hippocampus at 10 mg/kg, ip administered on postnatal day 7 measured after 3 days post formalin challenge by immunohistochemical staining assay relative to control; type: functional, organism-based
Method in brief: (§2)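 c-Fos immunohistochemistry on brain sections from P7 rats after the 3-day formalin or control protocol. Sections fixed in formalin, treated with 0.3% H2O2, blocked in 1% fish gel, then anti-c-Fos 1:500 for 24 h and biotinylated IgG. Six 20 μm sections ≥90 μm apart per animal, each with six random 20× fields counted. n = 6−8 per group.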

[9] = system: Rattus norvegicus; assay: Antinociceptive activity in formalin-induced Wistar rat pups pain model assessed as downregulation of c-Fos expression in thalamus at 10 mg/kg, ip administered on postnatal day 7 measured after 3 days post formalin challenge by immunohistochemical staining assay relative to control; type: functional, organism-based; method in brief: as §2
[10] = system: Rattus norvegicus; assay: Antinociceptive activity in formalin-induced Wistar rat pups pain model assessed as upregulation of substance P receptor expression in alveus at 10 mg/kg, ip administered 1 hr on postnatal day 7 prior to formalin challenge measured on postnatal day 21 by immunohistochemical staining assay relative to control; type: functional, organism-based
Method in brief: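 Substance P receptor immunostaining at P21, 14 days after the 3-day formalin or saline protocol with ip honokiol or corn oil. Sections fixed in formalin then cold methanol, 0.2% Triton under 3 min, 1% fish gel block 1 h, primary antibody 24 h, then secondary. Positive cells counted in the hippocampal alveus, mean ± SEM.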

[11] = system: Rattus norvegicus; assay: Antinociceptive activity in Wistar rat pups assessed as paw-licking at 10 mg/kg, ip administered 1 hr on postnatal day 7 prior to formalin challenge measured for 60 secs at 5 mins interval for 60 mins; type: functional, organism-based; method in brief: as §1
[12] = system: Rattus norvegicus; assay: Antinociceptive activity in formalin-induced Wistar rat pups pain model assessed as increased in discrimination ratio at 10 mg/kg, ip administered 1 hr on postnatal day 7 prior to formalin challenge measured on postnatal day 21 by novel object recognition test

C=CCc1ccc(O)c(-c2ccc(O)c(CC=C)c2)c1 [HONOKIOL]
Activity [1]: Active | Activity [2]: Active | Activity [3]: Active | Time [4]: 30 min | Activity [5]: Active | Activity [6]: Active | Activity [7]: 4000 mm | Activity [8]: Active | Activity [9]: Active | Activity [10]: Active | Activity [11]: Active | Activity [12]: Active
